# Screening results: PubChem BioAssay, several laboratories
# FAS-TE inh: blocks the thioesterase domain of human fatty acid synthase | recombinant FAS-TE, OMFH fluorogenic substrate, fluorescence endpoint | P49327 | inhibition, % at 15 µM | 360,000 compounds, 0.67% hits;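 active means compounds whose normalised, plate-corrected inhibition of enzyme fluorescence in the single-dose primary screen is 50% or more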;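 further: 0% = DMSO with enzyme and 100% = substrate without enzyme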
# Runt-CBFb FRET: Runt domain-CBFb interaction inhibition | Q01196+Q13951 | 220,000 compounds, 0.46% hits | inhibition, % at 20 µM | Cerulean-Runt/Venus-CBFb FRET ratio 530/480, 1 h;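 active means inhibition over about 50% at 20 µM in the single-dose screen, limit read from the data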;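 further: 0% = DMSO wells and 100% = excess unlabeled CBFb competitor control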
#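 Assay system: Cerulean-Runt domain fusion protein, energy donor; Signal: fluorescence energy transfer, 422 nm excitation, 530/480 nm emission; Timing: 1 h compound exposure, room temperature; Control set: unlabeled CBFb; Medium: Tris buffer pH 7.5 with salts and BSA; Compound: single test concentration of 20 µM, 1% DMSO final; Probe or stimulus: Venus-CBFb 100 nM.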
# m-calpain inh: inhibitors of pig calpain II. AID 1236. inhibition, % at 16 µM. purified calpain II, fluorogenic peptide substrate, 30 min. 220,000 compounds, 0.37% hits;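 active means inhibition above about 50%, limit read from the data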
# Runt-SMMHC FRET: inhibitors of human RUNX1 Runt domain binding to CBFb-SMMHC; Cerulean-Runt/Venus-CBFb-SMMHC FRET ratio 530/480, 1 h; inhibition, % at 20 µM; 220,000 compounds, 0.74% hits; AID 1434;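 active means mean inhibition across duplicate retests at 20 µM reaching about 50%, limit read from the data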;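 further: 0% = DMSO wells and 100% = wells with excess untagged CBFb-SMMHC; inhibitors lower the FRET ratio by blocking Runt binding to CBFb-SMMHC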
# RanGTP-Impb inh: disruptors of Ran-importin-beta complex formation – biochemical, FRET, CFP-Ran, YFP-importin-beta, homogeneous, primary screen; cell-free CFP-Ran/YFP-importin-beta FRET ratio; inhibition, % (test concentration not listed); 300,000 compounds, 1.1% hits; AID 2216;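 active means more than half of the replicate wells show a fall in the fluorescence ratio signal beyond about 16%, limit read from the data, passing the limit was not always enough; inconclusive means exactly half of the replicate wells pass the set limit; inactive means fewer than half of replicates pass the limit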;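 further: 0% = DMSO wells and 100% = Ran loaded with GDP instead of GTP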
# YIC counter: counter-screen for RanGTP-importin-beta inhibitors: YIC FRET probe. AID 435026. shares compounds with RanGTP-Impb inh. IC50, µM. 1,000 compounds, 40% hits. Purified YIC probe, intramolecular FRET ratio YFP/CFP;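 active means fitted half-maximal inhibitory concentration no more than tenfold above the top dose tested; inconclusive means flat fit with 30 to 70% activity, or poor fit; inactive means half-maximal concentration beyond tenfold above the top dose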
# * = called active by the depositor; i = inactive; u = inconclusive; x = no result given. In the library only some 2.1% were active in any assay of this set; here they are far more common.
SMILES,FAS-TE inh,Runt-CBFb FRET,m-calpain inh,Runt-SMMHC FRET,RanGTP-Impb inh,YIC counter
CC(=O)O/N=C/c1c(Cl)n(C)c2ccccc12,-7,-1,-16,4,48*,>50
CNS(=O)(=O)c1cc(OC)c(OC)cc1CC(=O)OC,-7,0,-4,2,21*,>50
O=C(COc1ccccc1C(=O)NCc1ccncc1)Nc1ccc(Br)cc1,3,-1,-6,1,2,x
CC(C)(C)NC(=O)C(c1ccco1)N(Cc1ccc(F)cc1)C(=O)c1snc(C(N)=O)c1N (stereo unspecified),-4,-4,-161,2,28*,>50
Cc1ccc2[nH]c3c(c2c1)CN(C(=O)CN1CCN(C(=O)c2ccco2)CC1)CC3,x,-46,-12,-33,-43,x
O=P(O)(Cc1ccccc1)Cc1ccccc1,-5,x,x,x,3,x
CCOC(=O)C1(CCCc2ccccc2)CCN(C(=O)C2=C(C)OCCO2)CC1,7,-5,-8,-5,0,x
O=C(O)Cn1cc(/C=C2/SC(=O)N(CC(=O)N3CCCCCC3)C2=O)c2ccccc21,x,8,4,27,17*,>50
Cc1ccc(OCC(=O)NCCNC(=O)c2ccc(C)nc2)cc1,-6,x,x,x,21*,>50
Cc1nn(C)cc1/C=C/C(=O)c1ccccc1,-4,1,6,2,3,x
CCOC(=O)c1sc(NC(=O)Nc2ccc(F)cc2)nc1C,-8,1,15,2,18*,>50
Cc1nc(-c2nc(-c3c(C(=O)NNC(=O)Nc4cccc(Cl)c4)noc3C)cs2)cs1,10,3,-12,20,6,x
Cc1ccc(/C=C2/C(=O)c3ccc(C(=O)O)cc3C2=O)o1,-7,32,-16,19,19*,>50
O=C1CC(NS(=O)(=O)c2ccccc2)CN1c1ccc2c(c1)OCCO2 (stereo unspecified),-8,x,x,x,1,x
CCOC(=O)c1c(/N=C/c2ccc(C)cc2O)sc2c1CCN(C)C2,1,14,3,-2,60*,>26
CCN(CC)S(=O)(=O)c1ccc2oc(C(=O)NCCCN3CCOCC3)c(C)c2c1,-9,0,3,0,17*,>50
CCOC(=O)c1ccc(NC(=O)CSc2nc(C)nc3c2c(=O)n(C)c(=O)n3C)cc1,23,-18,-23,0,19*,>50
Cc1noc(C)c1C(=O)Nc1sc2c(c1C(N)=O)CCC2,-3,-1,-107,-2,26*,>50
Cc1ccc(N2C(=O)C3NN=C(C(=O)OCc4ccccc4)C3C2=O)c(C)c1 (stereo unspecified),2,-3,10,-2,-1,x
Cc1cccc(-c2nnc(NC(=O)c3ccc(N4C(=O)CCC4=O)cc3)s2)c1,-8,-2,-101,-2,17*,>50
COC(=O)C1=CN(c2ccc(OC)cc2)C=C(C(=O)OC)C1c1cccc(F)c1,26,x,x,x,17*,7.5*
CC(=O)[C@@H]1[C@@H](C)N(Cc2ccccc2)C(=O)N[C@H]1c1cccc(C(F)(F)F)c1,3,-1,6,-1,20*,>50
O=C(Cc1n[nH]c(=O)c2ccccc12)NCc1ccccn1,-18,1,23,4,23*,>50
CN(C)S(=O)(=O)c1ccc(N2CCCC2)c(C(=O)OCC(=O)NC2(C#N)CCCCC2)c1,2,x,x,x,1,x
O=[N+]([O-])c1ccc(CNC2CCCc3ccccc32)cc1 (stereo unspecified),12,30,37,72*,25*,>50
SMILES,FAS-TE inh,Runt-CBFb FRET,m-calpain inh,Runt-SMMHC FRET,RanGTP-Impb inh,YIC counter
O=C(NCCCO)/C(=C/c1ccc(-c2cccc([N+](=O)[O-])c2)o1)NC(=O)c1ccccc1,5,-3,-37,-2,3,x
O=c1oc2c(CN3CCCCC3)c(O)ccc2c2c1CCCC2,-5,23,i,50,9,x
CC(C)N(C(=O)COC(=O)c1cccc(N(C)C)c1)c1ccccc1,8,x,x,x,-2,x
CCOC(=O)C1CCCN(C(=O)Cn2ncc3c([nH]c4ccc(C)cc43)c2=O)C1 (stereo unspecified),-5,x,x,x,-4,x
O=C(Cc1ccccc1C(=O)O)Nc1cccc2ccccc12,-4,x,x,x,21*,>50
Nc1c(S(=O)(=O)c2cccs2)c2nc3ccccc3nc2n1CCc1ccccc1,x,10,i,24,u,x
CCOc1ccc(OCc2ccc(C(=O)N(CC)CC)cc2)cc1,-3,-3,5,-3,21*,>50
CC#CC(=O)N1CCC(C(=O)Nc2ccc(Oc3ccccc3)nc2)CC1,-7,x,x,x,18*,>50
Cc1sc(NC(=O)c2ccccc2)c(C#N)c1-c1ccccc1,15,2,-76,2,39*,>50
CNCc1cc(C)n(-c2cc(S(=O)(=O)N3CCOCC3)ccc2N2CCCC2)c1C,-10,x,x,x,x,x
CN(C)c1nc(N)c2ncc(=S)[nH]c2n1,-4,7,-171,1,-4,x
N#Cc1c(=O)c2nc(NCCCO)ncc2n2c(=O)c3ccccc3[nH]c12,-1,-43,-46,-152,-37,x
O=C(Nc1cc([N+](=O)[O-])ccc1C(=O)Nc1cccnc1)c1ccccc1,8,x,x,x,0,x
COc1ccc(NC(=O)CNCc2ccc(Cl)cc2)cc1S(=O)(=O)N1CCOCC1,-9,x,x,x,x,x
CCn1cc(S(=O)(=O)Nc2ncccn2)cn1,-2,x,x,x,-6,x
Cc1cc(C)c2c(N)c(C(=O)NN3CC(=O)N(c4ccccc4F)CC3=O)sc2n1,-4,6,i,8,16*,>50
COc1ccccc1C(=O)N/C(=C\c1cn(S(=O)(=O)N(C)C)c2ccccc12)C(=O)NCCCN1CCOCC1,-2,x,x,x,1,x
CC(C)C[C@H](NC(=O)N1CCn2c1nc1ccccc12)C(=O)N[C@@H](C(=O)O)c1ccccc1,2,x,x,x,2,x
O=C1C(=O)N(CCS(=O)(=O)c2ccccc2)c2ccc(Cl)cc21,-4,x,x,x,39*,>50
COc1ccc(NC(=O)c2ccc3snnc3c2)cc1,3,2,-8,-6,96*,>50
NS(=O)(=O)c1ccc(CCNC(=O)C2CCN(S(=O)(=O)c3ccc(Br)s3)CC2)cc1,-1,-1,-22,3,24*,>50
COc1ccc(CNC(=O)CCn2nc(C)c3c(C)n(-c4ccccc4)nc3c2=O)c(OC)c1,-3,x,x,x,2,x
CC(C)SCC(=O)Nc1ncc2c(n1)-c1ccccc1CC2,-3,7,-152,18,18*,3.5*
COCC(=O)N1CCC(Oc2ccc(C(=O)N[C@H](C(=O)OC)C(C)C)cc2)CC1,-5,x,x,x,2,x
CC(C)Cc1nn2c(N)c(/C=C3\C=Nc4ccccc43)c(=O)nc2s1,-9,-85,-72,-54,25*,>50
Cc1ccc(Nc2nnc(C)c3ccccc23)c(C)c1,-4,x,x,x,-2,x
CCNC(=O)C1(C)CCCN1Cc1cccc(C(F)(F)F)c1 (stereo unspecified),-11,x,x,x,x,x
O=C(O)C1CC(c2ccccc2)=Nc2ccccc2S1 (stereo unspecified),-3,3,11,0,-2,x
O=C(/C=C/c1ccc[nH]1)c1ccccc1,-5,25,-30,11,23*,32*
